In ChEMBL document CHEMBL1159367, “Antineoplastic agents. 485. Isolation and structure of cribrostatin 6, a dark blue cancer cell growth inhibitor from the marine sponge Cribrochalina sp” (2003):
Values after ≈ are worked out from the molar mass of the structure shown.

Assays:
Format in all cases: functional
Streptococcus pneumoniae [1] = experiment: Antimicrobial activity against Streptococcus pneumoniae isolate by broth microdilution susceptibility assay
BXPC-3 = experiment: Growth inhibition of human BxPC3 cells
Streptococcus = experiment: Antimicrobial activity against Streptococcus isolate by broth microdilution susceptibility assay
SF-268 = experiment: Growth inhibition of human SF268 cells
Candida albicans = experiment: Antimicrobial activity against Candida albicans ATCC 90028 by broth microdilution susceptibility assay
KM-20L2 = experiment: Growth inhibition of human KM20L2 cells
Streptococcus pneumoniae [2] = experiment: Antimicrobial activity against penicillin-resistant Streptococcus pneumoniae isolate by broth microdilution susceptibility assay
In short: (§1)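 Broth microdilution susceptibility testing following established reference methods. MIC was taken as the lowest compound concentration giving complete inhibition of visible growth, with wells optically clear.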

MCF7 = experiment: Growth inhibition of human MCF7 cells
Micrococcus luteus = experiment: Antimicrobial activity against Micrococcus luteus Presque Isle 456 by broth microdilution susceptibility assay
NCI-H460 = experiment: Growth inhibition of human NCI-H460 cells
[3] = test system: Stenotrophomonas maltophilia; experiment: Antimicrobial activity against Stenotrophomonas maltophilia ATCC 13637 by broth microdilution susceptibility assay
Enterococcus faecalis [4] = experiment: Antimicrobial activity against Enterococcus faecalis ATCC 29212 isolate by broth microdilution susceptibility assay; in short: as §1
Streptococcus pneumoniae [5] = experiment: Antimicrobial activity against Streptococcus pneumoniae ATCC 6303 by broth microdilution susceptibility assay
Cryptococcus neoformans = experiment: Antimicrobial activity against Cryptococcus neoformans ATCC 90112 by broth microdilution susceptibility assay
Enterococcus faecalis [6] = experiment: Antimicrobial activity against vancomycin-resistant Enterococcus faecalis isolate by broth microdilution susceptibility assay; in short: as §1
Enterobacter cloacae = experiment: Antimicrobial activity against Enterobacter cloacae ATCC 13047 by broth microdilution susceptibility assay
Escherichia coli = experiment: Antimicrobial activity against Escherichia coli ATCC 25922 by broth microdilution susceptibility assay
Bacillus subtilis = experiment: Antimicrobial activity against Bacillus subtilis isolate by broth microdilution susceptibility assay
Neisseria gonorrhoeae = experiment: Antimicrobial activity against Neisseria gonorrhoeae ATCC 49226 by broth microdilution susceptibility assay
DU-145 = experiment: Growth inhibition of human DU145 cells
Staphylococcus aureus [7] = experiment: Antimicrobial activity against methicillin-resistant Staphylococcus aureus isolate by broth microdilution susceptibility assay; in short: as §1
Staphylococcus aureus [8] = experiment: Antimicrobial activity against Staphylococcus aureus ATCC 29213 by broth microdilution susceptibility assay; in short: as §1
P388 = experiment: Growth inhibition of mouse P388 cells

CCOC1=C(C)C(=O)c2ccn3c(C)ncc3c2C1=O [CRIBROSTATIN 6]
MIC (Streptococcus pneumoniae [1]): 1 µg/mL (≈ 3.7 µM)
GI50 (BXPC-3): > 1 µg/mL
MIC (Streptococcus): 16 µg/mL (≈ 59.2 µM)
GI50 (SF-268): 0.24 µg/mL (≈ 0.888 µM)
MIC (Candida albicans): 64 µg/mL (≈ 237 µM)
GI50 (KM-20L2): > 1 µg/mL
MIC (Streptococcus pneumoniae [2]): 2 µg/mL (≈ 7.4 µM)
GI50 (MCF7): 0.21 µg/mL (≈ 0.777 µM)
MIC (Micrococcus luteus): 16 µg/mL (≈ 59.2 µM)
GI50 (NCI-H460): > 1 µg/mL
MIC [3]: > 64 µg/mL
MIC (Enterococcus faecalis [4]): 32 µg/mL (≈ 118 µM)
MIC (Streptococcus pneumoniae [5]): 0.5 µg/mL (≈ 1.85 µM)
MIC (Cryptococcus neoformans): 2 µg/mL (≈ 7.4 µM)
MIC (Enterococcus faecalis [6]): 32 µg/mL (≈ 118 µM)
MIC (Enterobacter cloacae): > 64 µg/mL
MIC (Escherichia coli): > 64 µg/mL
MIC (Bacillus subtilis): 2 µg/mL (≈ 7.4 µM)
MIC (Neisseria gonorrhoeae): 0.0625 µg/mL (≈ 0.231 µM)
GI50 (DU-145): 0.38 µg/mL (≈ 1.41 µM)
MIC (Staphylococcus aureus [7]): 16 µg/mL (≈ 59.2 µM)
MIC (Staphylococcus aureus [8]): 16 µg/mL (≈ 59.2 µM)
GI50 (P388): 0.29 µg/mL (≈ 1.07 µM)
EC50 (P388; read-out: ED50 (the source's name)): 0.3 µg/mL (≈ 1.11 µM)
